Here are results for 3 compounds from ChEMBL document CHEMBL1145496 (Antimicrob Agents Chemother, 2007).

Format in all cases: functional
In assay [1] the test system is Enterococcus faecalis. In words: Antimicrobial activity against vancomycin A-resistant Enterococcus faecalis TX2784 isolate by agar dilution method. The method in brief:
(§1)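 Agar dilution MIC on Mueller-Hinton agar II per CLSI, standard inoculum 10⁴ CFU/spot; drug dissolved in 9.9% glacial acetic acid plus 1% DMSO. Control strains E. faecalis ATCC 29212, S. aureus ATCC 29213, E. coli 25922.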
(In general: In agar dilution, organisms are placed on agar that contains the substance at set levels.)

The test system of assay [2] is Enterococcus faecalis. The assay can be described thus: Antimicrobial activity against beta-lactamase producing Enterococcus faecalis TX0630 isolate by agar dilution method. The method in brief: as §1
The subject of assay [3] is Enterococcus faecalis. The assay can be described thus: Antimicrobial activity against vancomycin B-resistant Enterococcus faecalis TX2484 isolate by agar dilution method. The method in brief: as §1
Assay [4] deals with Enterococcus faecalis. In words: Antimicrobial activity against beta-lactamase producing vancomycin-resistant Enterococcus faecalis TX0614 isolate at 10^4 CFU/spot. The method in brief:
as §1

Assay [5] deals with Enterococcus faecalis. In words: Antimicrobial activity against beta-lactamase producing vancomycin-resistant Enterococcus faecalis TX0614 isolate at 10^7 […]. The method in brief:
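High-inoculum MIC by broth dilution in Mueller-Hinton broth at 10⁷ CFU/ml (per ml in broth, not per spot).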

The test system of assay [6] is Enterococcus faecalis. In words: Antimicrobial activity against Enterococcus faecalis TX0645 isolate at 10^4 CFU/spot. The method in brief:
as §1

Assay [7] relates to Enterococcus faecalis. In words: Bactericidal activity against vancomycin B-resistant Enterococcus faecalis TX2484 isolate assessed as decrease in viable count after 24 hrs. The method in brief: (§2)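 Time-kill in 20 ml BHI broth, starting inoculum 10⁷ CFU/ml from overnight culture. Viable counts at 0, 4 and 24 h by plating on BHI agar after centrifuging 1-ml samples and resuspending in 0.9% saline to remove carryover. Detection limit 10 CFU/ml. Bactericidal = ≥3-log₁₀ CFU/ml drop over 0–24 h. Two to four runs per strain.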

The test system of assay [8] is Enterococcus faecalis. In words: Bactericidal activity against vancomycin A-resistant Enterococcus faecalis TX2784 isolate assessed as decrease in viable count after 24 hrs. The method in brief: as §2
The test system of assay [9] is Enterococcus faecalis. In words: Antimicrobial activity against beta-lactamase producing Enterococcus faecalis TX5070 isolate by agar dilution method. The method in brief: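 Starting inoculum was 10⁴ CFU/spot, and E. faecalis ATCC 29212 served as control. Drug was diluted in 9.9% glacial acetic acid plus 1% DMSO.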
Assay [10] relates to Enterococcus faecalis. In words: Antimicrobial activity against beta-lactamase producing Enterococcus faecalis TX0630 isolate at 10^4 CFU/spot. The method in brief:
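Agar dilution MIC on Mueller-Hinton agar II following CLSI recommendations, with a standard inoculum of 10⁴ CFU/spot. Drug was diluted in 9.9% glacial acetic acid plus 1% DMSO. Control strains were E. faecalis ATCC 29212, S. aureus ATCC 29213 and E. coli 25922. Isolates were recovered from −80°C frozen stocks.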

Assay [11] has as its system Enterococcus faecalis. The assay can be described thus: Antimicrobial activity against beta-lactamase producing vancomycin-resistant Enterococcus faecalis TX0638 isolate at 10^4 CFU/spot. The method in brief:
as §1

Assay [12] concerns Enterococcus faecalis. In words: Antimicrobial activity against beta-lactamase producing vancomycin-resistant Enterococcus faecalis TX0921 isolate at 10^4 CFU/spot. The method in brief: as §1
Assay [13] relates to Enterococcus faecalis. The assay can be described thus: Antimicrobial activity against beta-lactamase producing vancomycin-resistant Enterococcus faecalis isolates by agar dilution method. The method in brief: as §1

In brackets after ≈: the same amount, converted by molar mass.

In general, MIC refers to the least concentration at which growth counts as inhibited. Low readings indicate inhibition by little substance, high ones a need for much substance. The MIC50 is the lowest concentration that inhibits either 50% of growth or 50% of the strains tested, depending on the study. Low readings indicate greater potency, high ones weaker potency. As usually defined, the MIC90 is an inhibitory concentration at the 90% level, which refers to growth in some studies and to a panel of isolates in others. Lower therefore signals higher susceptibility.

With `CC1(C)S[C@@H]2[C@H](NC(=O)[C@H](N)c3ccccc3)C(=O)N2[C@H]1C(=O)O` [AMPICILLIN], the MIC against Enterococcus faecalis [1] was found to be 0.5 µg/mL (≈ 1.43 µM); against Enterococcus faecalis [2], 1 µg/mL (≈ 2.86 µM); against Enterococcus faecalis [3], 0.5 µg/mL (≈ 1.43 µM).

On to `Nc1nc(/C(=N/O)C(=O)N[C@@H]2C(=O)N3C(C(=O)O)=C(/C=C4\CCN([C@@H]5CCNC5)C4=O)CS[C@H]23)ns1` [CEFTOBIPROLE], for which the minimal inhibitory concentration (MIC) with Enterococcus faecalis [1] is 0.25 µg/mL (≈ 0.468 µM); in the assay on Enterococcus faecalis [4], 1 µg/mL (≈ 1.87 µM); against Enterococcus faecalis [5], 2 µg/mL (≈ 3.74 µM); against Enterococcus faecalis [6] it was 0.25 µg/mL (≈ 0.468 µM); in the assay on Enterococcus faecalis [2], 0.25 µg/mL (≈ 0.468 µM); with Enterococcus faecalis [9], 0.125 µg/mL (≈ 0.234 µM). Further, the MIC in the assay on Enterococcus faecalis [3] came to 0.5 µg/mL (≈ 0.935 µM); against Enterococcus faecalis [10] it was 0.125 µg/mL (≈ 0.234 µM); in the assay on Enterococcus faecalis [11], 0.25 µg/mL (≈ 0.468 µM); against Enterococcus faecalis [12] it was 0.25 µg/mL (≈ 0.468 µM). Also, the log10CFU/ml with Enterococcus faecalis [7] and in the assay with Enterococcus faecalis [8] was greater than 3 each time. Moreover, the MIC50 against Enterococcus faecalis [13] was determined as 0.25 µg/mL (≈ 0.468 µM). The MIC90 in the assay on Enterococcus faecalis [13] was 1 µg/mL (≈ 1.87 µM).

Turning to `CN[C@H](CC(C)C)C(=O)N[C@H]1C(=O)N[C@@H](CC(N)=O)C(=O)N[C@H]2C(=O)N[C@H]3C(=O)N[C@H](C(=O)N[C@H](C(=O)O)c4cc(O)cc(O)c4-c4cc3ccc4O)[C@H](O)c3ccc(c(Cl)c3)Oc3cc2cc(c3O[C@@H]2O[C@H](CO)[C@@H](O)[C@H](O)[C@H]2O[C@H]2C[C@](C)(N)[C@H](O)[C@H](C)O2)Oc2ccc(cc2Cl)[C@H]1O` [VANCOMYCIN], the MIC against Enterococcus faecalis [1] is greater than 256 µg/mL; against Enterococcus faecalis [2] it was 0.5 µg/mL (≈ 0.345 µM); against Enterococcus faecalis [9], 8 µg/mL (≈ 5.52 µM); with Enterococcus faecalis [3], greater than 256 µg/mL.
